ChEMBL document CHEMBL5038678, “Stereochemical Effects on the Antimicrobial Properties of Tetrasubstituted 2,5-Diketopiperazines” (ACS Med Chem Lett, 2022)
≈ marks a conversion by molar mass, not a printed value. Where a SMILES comes first, the peptide text is derived from it. Bridges are numbered along the chain shown (N, C = ends). [ ]: non-standard residue; d: D form. The star is where a group is joined. X1 = CC[C@H](C)CCCCC(=O)*; Dab = NCC[C@H](N)C(=O)O

What was measured:
[1] = test system: Cyberlindnera jadinii; experiment: Antifungal activity against Candida utilis SVB-Y1 assessed as reduction in fungal growth after 48 hrs by CLSI based broth microdilution assay; assay type: functional; conditions: Williopsis jadinii
Method in brief: (§1)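 Yeast susceptibility by CLSI broth microdilution (M27), final inoculum 0.5 × 10^3 to 2.5 × 10^3 CFU/mL. Run independently on three occasions; MIC reported as the lowest concentration giving agreement across all three biological replicates.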

[2] = test system: Escherichia coli; experiment: Antibacterial activity against Escherichia coli ATCC 25922 assessed as reduction in bacterial growth after 18 hrs by CLSI based broth microdilution assay; assay type: functional
Method in brief: (§2)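 CLSI broth microdilution for MIC (with MBC) in polypropylene microtiter plates, inoculum ~5 × 10^5 CFU/mL. Run independently on three occasions. The reported MIC is the lowest concentration on which all three biological replicates agreed.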

[3] = test system: Streptococcus pneumoniae; experiment: Antibacterial activity against Streptococcus pneumoniae ATCC 49619 assessed as reduction in bacterial growth after 18 hrs by CLSI based broth microdilution assay; assay type: functional
[4] = test system: Enterococcus faecalis; experiment: Antibacterial activity against Enterococcus faecalis ATCC 29212 assessed as reduction in bacterial growth after 18 hrs by CLSI based broth microdilution assay; assay type: functional; method in brief: as §2
[5] = test system: Enterococcus faecium; experiment: Antibacterial activity against vancomycin-resistant Enterococcus faecium RBWH1 assessed as reduction in bacterial growth after 18 hrs by CLSI based broth microdilution assay; conditions: RBWH1, 18 h
[6] = test system: Pseudomonas aeruginosa; experiment: Antibacterial activity against Pseudomonas aeruginosa SVB-B9 assessed as reduction in bacterial growth after 18 hrs by CLSI based broth microdilution assay; assay type: functional
[7] = test system: Staphylococcus aureus; experiment: Antibacterial activity against methicillin-resistant Staphylococcus aureus USA 300 assessed as reduction in bacterial growth after 18 hrs by CLSI based broth microdilution assay; assay type: functional; method in brief: as §2
[8] = test system: Acinetobacter baumannii; experiment: Antibacterial activity against multi-drug resistant Acinetobacter baumannii AB5075 assessed as reduction in bacterial growth after 18 hrs by CLSI based broth microdilution assay; assay type: functional; method in brief: as §2
[9] = test system: Klebsiella pneumoniae; experiment: Antibacterial activity against Klebsiella pneumoniae MS6671 assessed as reduction in bacterial growth after 18 hrs by CLSI based broth microdilution assay; assay type: functional
[10] = test system: Staphylococcus aureus; experiment: Antibacterial activity against Staphylococcus aureus ATCC 25923 assessed as reduction in bacterial growth after 18 hrs by CLSI based broth microdilution assay; assay type: functional; method in brief: as §2
[11] = test system: Aspergillus fumigatus; experiment: Antifungal activity against Aspergillus fumigatus SVB-F136 assessed as fungal growth inhibition after 48 hrs by CLSI protocol based microbroth dilution method; assay type: functional
Method in brief: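 Filamentous fungus tested by CLSI broth microdilution with final inoculum 0.4 × 10^4 to 5 × 10^4 CFU/mL. Three independent biological replicates; MIC is the lowest concentration at which all three agreed.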

[12] = test system: Candida albicans; experiment: Antifungal activity against Candida albicans SC5314 assessed as reduction in fungal growth incubated for 48 hrs by CLSI based broth microdilution assay; assay type: functional; method in brief: as §1
[13] = test system: Escherichia coli; experiment: Antibacterial activity against multi-drug resistant Escherichia coli MS8345 assessed as reduction in bacterial growth after 18 hrs by CLSI based broth microdilution assay; assay type: functional; method in brief: as §2
[14] = test system: Acinetobacter baumannii; experiment: Antibacterial activity against Acinetobacter baumannii ATCC 19606 assessed as reduction in bacterial growth after 18 hrs by CLSI based broth microdilution assay; assay type: functional
[15] = test system: Streptococcus pyogenes; experiment: Antibacterial activity against macrolide- and tetracycline-resistant Streptococcus pyogenes HKU16 assessed as reduction in bacterial growth after 18 hrs by CLSI based broth microdilution assay; assay type: functional; method in brief: as §2
[16] = Cytotoxicity against NHDF cells assessed as reduction in cell viability measured after 24 hrs by MTT assay; assay type: toxicity, cell-based; conditions: human, read-out: LD50
Method in brief: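 Adherent normal human dermal fibroblasts were read by MTT against a DMSO vehicle control. Viability is expressed as percent of untreated controls. At least three independent biological replicates were run, with each concentration in technical duplicate.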

| Compound | MIC [1] | MIC [2] | MIC [3] | MIC [4] | MIC [5] | MIC [6] | MIC [7] | MIC [8] | MIC [9] | MIC [10] | MIC [11] | MIC [12] | MIC [13] | MIC [14] | MIC [15] | CC50 at 24 h [16] |
| --- | --- | --- | --- | --- | --- | --- | --- | --- | --- | --- | --- | --- | --- | --- | --- | --- |
| N=C(N)NCCC[C@@H]1C(=O)N(Cc2ccc(-c3ccccc3)cc2)[C@@H](CCCNC(=N)N)C(=O)N1Cc1ccc(-c2ccccc2)cc1 | 2 µM (≈ 1.29 µg/mL) | 64 µM (≈ 41.3 µg/mL) | 16 µM (≈ 10.3 µg/mL) | 16 µM (≈ 10.3 µg/mL) | 8 µM (≈ 5.16 µg/mL) | 64 µM (≈ 41.3 µg/mL) | 4 µM (≈ 2.58 µg/mL) | > 64 µM | > 64 µM | 4 µM (≈ 2.58 µg/mL) | 64 µM (≈ 41.3 µg/mL) | 8 µM (≈ 5.16 µg/mL) | > 64 µM | > 64 µM | 16 µM (≈ 10.3 µg/mL) | 175 µM |
| N=C(N)NCCC[C@H]1C(=O)N(Cc2ccc(-c3ccccc3)cc2)[C@@H](CCCNC(=N)N)C(=O)N1Cc1ccc(-c2ccccc2)cc1 | 4 µM (≈ 2.58 µg/mL) | 8 µM (≈ 5.16 µg/mL) | 8 µM (≈ 5.16 µg/mL) | 2 µM (≈ 1.29 µg/mL) | 8 µM (≈ 5.16 µg/mL) | 8 µM (≈ 5.16 µg/mL) | 4 µM (≈ 2.58 µg/mL) | 16 µM (≈ 10.3 µg/mL) | 32 µM (≈ 20.6 µg/mL) | 4 µM (≈ 2.58 µg/mL) | 8 µM (≈ 5.16 µg/mL) | 4 µM (≈ 2.58 µg/mL) | 8 µM (≈ 5.16 µg/mL) | 64 µM (≈ 41.3 µg/mL) | 8 µM (≈ 5.16 µg/mL) | 63 µM |
| N=C(N)NCCC[C@H]1C(=O)N(Cc2ccccc2)[C@@H](CCCNC(=N)N)C(=O)N1Cc1ccccc1 | > 64 µM | > 64 µM | > 64 µM | > 64 µM | > 64 µM | > 64 µM | > 64 µM | > 64 µM | > 64 µM | > 64 µM | > 64 µM | > 64 µM | > 64 µM | > 64 µM | 64 µM (≈ 31.5 µg/mL) | > 512 µM |
| N=C(N)NCCC[C@@H]1C(=O)N(Cc2ccc(-c3ccccc3)cc2)[C@H](CCCNC(=N)N)C(=O)N1Cc1ccc(-c2ccccc2)cc1 | 4 µM (≈ 2.58 µg/mL) | 8 µM (≈ 5.16 µg/mL) | 8 µM (≈ 5.16 µg/mL) | 4 µM (≈ 2.58 µg/mL) | 4 µM (≈ 2.58 µg/mL) | 8 µM (≈ 5.16 µg/mL) | 4 µM (≈ 2.58 µg/mL) | 32 µM (≈ 20.6 µg/mL) | 64 µM (≈ 41.3 µg/mL) | 4 µM (≈ 2.58 µg/mL) | 8 µM (≈ 5.16 µg/mL) | 2 µM (≈ 1.29 µg/mL) | 16 µM (≈ 10.3 µg/mL) | 64 µM (≈ 41.3 µg/mL) | 8 µM (≈ 5.16 µg/mL) | 99 µM |
| NCCC[C@H]1C(=O)N(Cc2ccc(-c3ccccc3)cc2)[C@@H](CCCN)C(=O)N1Cc1ccc(-c2ccccc2)cc1 | 32 µM (≈ 17.9 µg/mL) | 16 µM (≈ 8.97 µg/mL) | 8 µM (≈ 4.49 µg/mL) | 8 µM (≈ 4.49 µg/mL) | 8 µM (≈ 4.49 µg/mL) |  | 4 µM (≈ 2.24 µg/mL) | 32 µM (≈ 17.9 µg/mL) | 8 µM (≈ 4.49 µg/mL) | 4 µM (≈ 2.24 µg/mL) | 32 µM (≈ 17.9 µg/mL) | 64 µM (≈ 35.9 µg/mL) | 16 µM (≈ 8.97 µg/mL) | 64 µM (≈ 35.9 µg/mL) | 8 µM (≈ 4.49 µg/mL) | 30 µM |
| CC[C@H](C)CCCCC(=O)N[C@@H](CCN)C(=O)N[C@H](C(=O)N[C@@H](CCN)C(=O)N[C@H]1CCNC(=O)[C@H]([C@@H](C)O)NC(=O)[C@H](CCN)NC(=O)[C@H](CCN)NC(=O)[C@H](CC(C)C)NC(=O)[C@@H](Cc2ccccc2)NC(=O)[C@H](CCN)NC1=O)[C@@H](C)O (X1-[Dab]T[Dab][Dab][Dab][dF]L[Dab][Dab]T; lactam 4-C) |  | 0.25 µM (≈ 0.301 µg/mL) | 8 µM (≈ 9.63 µg/mL) | 8 µM (≈ 9.63 µg/mL) | > 64 µM |  | 32 µM (≈ 38.5 µg/mL) | 0.25 µM (≈ 0.301 µg/mL) | 16 µM (≈ 19.3 µg/mL) | 64 µM (≈ 77 µg/mL) |  |  | 4 µM (≈ 4.81 µg/mL) | 1 µM (≈ 1.2 µg/mL) | 32 µM (≈ 38.5 µg/mL) | > 512 µM |
| CC1(C)S[C@@H]2[C@H](NC(=O)[C@H](N)c3ccc(O)cc3)C(=O)N2[C@H]1C(=O)O [AMOXICILLIN] |  | 16 µM (≈ 5.85 µg/mL) | 0.5 µM (≈ 0.183 µg/mL) | 8 µM (≈ 2.92 µg/mL) | 64 µM (≈ 23.4 µg/mL) | > 64 µM | > 64 µM |  |  | 1 µM (≈ 0.365 µg/mL) |  |  |  |  | 0.25 µM (≈ 0.0914 µg/mL) | > 512 µM |
| C[C@@H]1[C@H](O)[C@@H](C)/C=C/C=C/C=C/C=C/C=C/C=C/C=C/[C@H](O[C@@H]2O[C@H](C)[C@@H](O)[C@H](N)[C@@H]2O)C[C@@H]2O[C@](O)(C[C@@H](O)C[C@@H](O)[C@H](O)CC[C@@H](O)C[C@@H](O)CC(=O)O[C@H]1C)C[C@H](O)[C@H]2C(=O)O [AMPHOTERICIN B] | 2 µM (≈ 1.85 µg/mL) |  |  |  |  |  |  |  |  |  | 4 µM (≈ 3.7 µg/mL) | 1 µM (≈ 0.924 µg/mL) |  |  |  |  |
